ChEMBL document CHEMBL1153582, “Expedient solid-phase synthesis of both symmetric and asymmetric diol libraries targeting aspartic proteases” (Bioorg Med Chem Lett, 2009)

Experiments:
Plasmepsin I = Plasmepsin I (Plasmodium falciparum, UniProt P39898); assay: Inhibition of Plasmodium falciparum plasmepsin-1 in fluorescence microplate assay
Outline: (§1)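 Library products were used as crude material, without purification, for direct in situ screening in a standard fluorescence microplate assay. IC50 was taken from inhibition curves plotted against log inhibitor concentration in nM.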

Plasmepsin II = Plasmepsin II (Plasmodium falciparum, UniProt P46925); assay: Inhibition of Plasmodium falciparum plasmepsin-2 in fluorescence microplate assay; outline: as §1
Protease = Protease (Human immunodeficiency virus 1, UniProt Q9YQ12); assay: Inhibition of HIV1 protease by fluorescence microplate assay; outline: as §1
Sequence of Protease (Q9YQ12 whole entry): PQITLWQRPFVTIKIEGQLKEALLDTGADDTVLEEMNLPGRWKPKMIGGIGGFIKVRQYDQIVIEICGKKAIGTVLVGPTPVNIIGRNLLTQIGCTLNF

Sequence of Plasmepsin I (P39898 whole entry): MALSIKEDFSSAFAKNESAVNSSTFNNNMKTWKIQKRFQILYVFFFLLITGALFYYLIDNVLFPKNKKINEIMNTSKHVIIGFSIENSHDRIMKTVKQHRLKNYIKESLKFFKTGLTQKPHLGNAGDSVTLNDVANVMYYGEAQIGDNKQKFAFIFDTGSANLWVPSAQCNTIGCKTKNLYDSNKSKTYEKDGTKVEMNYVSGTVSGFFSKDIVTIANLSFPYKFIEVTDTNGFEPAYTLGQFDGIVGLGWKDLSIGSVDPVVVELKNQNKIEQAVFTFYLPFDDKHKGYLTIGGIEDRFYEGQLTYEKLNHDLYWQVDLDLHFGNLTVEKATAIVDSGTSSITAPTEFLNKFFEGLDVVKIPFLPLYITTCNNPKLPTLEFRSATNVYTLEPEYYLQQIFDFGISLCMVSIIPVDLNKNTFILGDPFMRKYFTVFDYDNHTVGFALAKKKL
Sequence of Plasmepsin II (P46925 whole entry): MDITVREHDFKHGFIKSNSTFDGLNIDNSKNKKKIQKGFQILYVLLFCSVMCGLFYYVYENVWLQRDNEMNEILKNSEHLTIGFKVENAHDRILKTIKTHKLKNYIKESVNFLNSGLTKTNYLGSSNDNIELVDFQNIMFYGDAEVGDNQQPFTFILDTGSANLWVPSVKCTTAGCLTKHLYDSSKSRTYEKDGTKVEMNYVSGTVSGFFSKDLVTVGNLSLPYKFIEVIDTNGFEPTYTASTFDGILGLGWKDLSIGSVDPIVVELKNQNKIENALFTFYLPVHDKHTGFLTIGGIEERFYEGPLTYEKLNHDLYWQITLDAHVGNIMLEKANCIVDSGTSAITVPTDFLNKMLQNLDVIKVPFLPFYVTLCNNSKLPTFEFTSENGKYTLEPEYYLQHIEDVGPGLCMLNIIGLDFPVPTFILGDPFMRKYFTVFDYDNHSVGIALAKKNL

| Structure (SMILES) | IC50 (Plasmepsin I) [µM] | IC50 (Plasmepsin II) [µM] | IC50 (Protease) [µM] | Ki (Protease) [µM] |
| --- | --- | --- | --- | --- |
| O=C(N[C@@H](Cc1ccccc1)[C@@H](O)[C@H](O)[C@H](Cc1ccccc1)NC(=O)c1ccc(F)cc1Cl)c1ccc2c(c1)OCCO2 | > 25 | 11.8 | > 25 | – |
| CC(C)C[C@H](NC(=O)CC1CCCCC1)[C@@H](O)[C@H](O)[C@H](CC(C)C)NC(=O)CC1CCCCC1 | 2.64 | > 25 | > 25 | – |
| O=C(CC1CCCCC1)N[C@@H](Cc1ccccc1)[C@@H](O)[C@H](O)[C@H](Cc1ccccc1)NC(=O)CC1CCCCC1 | 4.39 | 3.91 | > 25 | – |
| COc1ccccc1C(=O)N[C@@H](CC(C)C)[C@@H](O)[C@H](O)[C@H](CC(C)C)NC(=O)c1ccccc1OC | > 25 | > 25 | 1.31 | – |

Now from value to compound:

| IC50 (Plasmepsin I) [µM] | IC50 (Plasmepsin II) [µM] | IC50 (Protease) [µM] | Ki (Protease) [µM] | Structure (SMILES) |
| --- | --- | --- | --- | --- |
| > 25 | > 25 | 0.395 | 0.4 | O=C(N[C@@H](Cc1ccccc1)[C@@H](O)[C@H](O)[C@H](Cc1ccccc1)NC(=O)c1ccc(F)cc1Cl)c1ccc(F)cc1Cl |
| > 25 | 12.7 | > 25 | – | Cc1ccc(C(=O)N[C@@H](Cc2ccccc2)[C@@H](O)[C@H](O)[C@H](Cc2ccccc2)NC(=O)C2CCOC2)cn1 (some centres undefined) |
